Test results reported in ChEMBL document CHEMBL1124958 (J Med Chem, 1990).
pIC50, pKi: −log10 of the molar value.

Tests used:
[1] = target: T1, Serotonin 2 (5-HT2) receptor (Mus musculus, UniProt Q02152+P34968+P35363); experiment: Binding affinity towards 5-hydroxytryptamine 2 receptor by the displacement of [3H]-ketanserin in mouse cerebral cortex; assay type: tissue-based
Procedure, shortened: (§1)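 BALB/cBy mouse cerebral cortex, homogenized in 0.25 M sucrose; 1000g supernatant pelleted at 35000g and washed in 50 mM Tris-HCl pH 7.4. Nonspecific binding defined with 1 μM methysergide. Filtration on GF/B, scintillation counting. IC50 from computer fit of seven-point curves, averaged over 2–5 determinations.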

[2] = target: T1, Serotonin 2 (5-HT2) receptor; experiment: Inhibitory activity towards 5-hydroxytryptamine 2 receptor by the displacement of [3H]ketanserin in mouse cerebral cortex; assay type: tissue-based; procedure, shortened: as §1
[3] = target: T2, 5-hydroxytryptamine receptor 1A (Mus musculus, UniProt Q64264); experiment: Inhibitory activity towards 5-hydroxytryptamine 1A receptor by the displacement of [3H]8-OH-DPAT in mouse hippocampus; assay type: tissue-based
T2 sequence (Q64264 whole entry): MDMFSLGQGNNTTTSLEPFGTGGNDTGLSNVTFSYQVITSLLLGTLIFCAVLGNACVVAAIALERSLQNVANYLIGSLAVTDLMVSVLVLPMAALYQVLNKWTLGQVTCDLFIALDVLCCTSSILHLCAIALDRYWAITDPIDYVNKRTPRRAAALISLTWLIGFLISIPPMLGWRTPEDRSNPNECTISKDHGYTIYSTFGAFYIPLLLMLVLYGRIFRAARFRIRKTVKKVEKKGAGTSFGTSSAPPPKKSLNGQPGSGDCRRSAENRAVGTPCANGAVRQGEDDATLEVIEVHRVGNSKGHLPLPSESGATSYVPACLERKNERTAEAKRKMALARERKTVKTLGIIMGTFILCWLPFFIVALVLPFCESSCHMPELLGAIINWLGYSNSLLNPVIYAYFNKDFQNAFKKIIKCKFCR

[4] = target: Serotonin 2 (5-HT2) receptor (Mus musculus) (UniProt Q02152+P34968+P35363); experiment: Hill number was determined for inhibition of [3H]ketanserin binding to 5-hydroxytryptamine 2 receptor in mouse cerebral cortex; assay type: tissue-based
Procedure, shortened: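 Hill numbers taken from seven-point inhibition curves of 0.15 nM [3H]ketanserin binding to washed mouse cortical membranes in 50 mM Tris-HCl pH 7.4, incubated 15 min at 37 °C. Nonspecific binding set with 1 μM methysergide; bound radioligand collected by filtration and counted.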

[5] = target: T2, 5-hydroxytryptamine receptor 1A; experiment: Binding affinity towards 5-hydroxytryptamine 1A receptor by the displacement of [3H]8-OH-DPAT in mouse hippocampus; assay type: tissue-based
Procedure, shortened: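 Membranes incubated in triplicate with 1.2 nM [3H]8-OH-DPAT plus varying analogue concentrations, 30 min at 23 °C, 0.5 mL final volume. Filtered on PEI-pretreated GF/B; scintillation counting. IC50 derived from seven-point inhibition curves.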

[6] = target: T3, 5-hydroxytryptamine receptor 1A (Mus musculus) (UniProt Q64264); experiment: Hill number was determined for inhibition of [3H]8-OH-DPAT binding to 5-hydroxytryptamine 1A receptor in mouse hippocampus; assay type: tissue-based
T3 sequence (whole entry): T2 sequence (Q64264 whole entry)

[7] = target: T3, 5-hydroxytryptamine receptor 1A (Mus musculus); settings: Hippocampus
Mus musculus [8] = species: Mus musculus; experiment: Hill number was determined for inhibition of [3H]8-OH-DPAT binding in mouse hippocampus; assay type: functional
Procedure, shortened: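 Triplicate incubations ran 30 min at 23 °C with 1.2 nM [3H]8-OH-DPAT over varying analogue concentrations, followed by filtration on polyethylenimine-treated GF/B filters and scintillation counting. Inhibition curves had seven points.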

Mus musculus [9] = species: Mus musculus; experiment: Hill number was determined for inhibition of [3H]ketanserin binding in mouse cerebral cortex; assay type: tissue-based
Procedure, shortened: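 Cerebral cortex from adult BALB/cBy mice was homogenised in ice-cold 0.25 M sucrose pH 7.4. The 1000g supernatant was washed at 35000g in 50 mM Tris-HCl pH 7.4. Triplicate incubations ran 15 min at 37 °C with 0.15 nM [3H]ketanserin and varying analogue concentrations, final 2 mL. Nonspecific binding was set with 1 μM methysergide, and bound ligand was filtered on GF/B and counted by scintillation. Inhibition curves had seven points.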

Sequence of Serotonin 2 (5-HT2) receptor (Mus musculus) (P34968 whole entry, looked up): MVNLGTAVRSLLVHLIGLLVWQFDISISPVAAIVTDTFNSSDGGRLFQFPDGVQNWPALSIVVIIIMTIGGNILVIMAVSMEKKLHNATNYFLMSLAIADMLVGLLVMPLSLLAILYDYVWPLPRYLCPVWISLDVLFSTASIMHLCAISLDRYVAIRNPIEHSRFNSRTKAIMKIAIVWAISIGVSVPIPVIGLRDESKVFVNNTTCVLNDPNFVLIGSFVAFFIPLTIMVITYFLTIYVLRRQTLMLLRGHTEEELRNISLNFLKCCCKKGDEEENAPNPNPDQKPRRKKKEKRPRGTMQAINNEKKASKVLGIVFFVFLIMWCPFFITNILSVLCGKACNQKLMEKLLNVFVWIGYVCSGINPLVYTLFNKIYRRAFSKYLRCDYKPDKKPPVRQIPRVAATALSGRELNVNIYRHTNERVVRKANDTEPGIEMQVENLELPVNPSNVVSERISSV
Sequence of Serotonin 2 (5-HT2) receptor (Mus musculus) (P35363 whole entry, looked up): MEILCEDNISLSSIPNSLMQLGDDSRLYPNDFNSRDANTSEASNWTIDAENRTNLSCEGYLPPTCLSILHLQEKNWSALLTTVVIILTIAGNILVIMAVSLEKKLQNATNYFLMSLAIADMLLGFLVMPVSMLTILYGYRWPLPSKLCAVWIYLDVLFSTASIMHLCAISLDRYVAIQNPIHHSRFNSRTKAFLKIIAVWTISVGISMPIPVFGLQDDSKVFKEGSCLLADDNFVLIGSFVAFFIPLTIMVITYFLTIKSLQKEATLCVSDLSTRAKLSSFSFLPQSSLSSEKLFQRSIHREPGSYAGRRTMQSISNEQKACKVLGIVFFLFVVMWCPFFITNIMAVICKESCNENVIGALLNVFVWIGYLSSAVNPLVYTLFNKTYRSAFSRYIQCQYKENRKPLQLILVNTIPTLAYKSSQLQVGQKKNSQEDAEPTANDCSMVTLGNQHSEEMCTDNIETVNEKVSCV
Sequence of Serotonin 2 (5-HT2) receptor (Mus musculus) (Q02152 whole entry, looked up): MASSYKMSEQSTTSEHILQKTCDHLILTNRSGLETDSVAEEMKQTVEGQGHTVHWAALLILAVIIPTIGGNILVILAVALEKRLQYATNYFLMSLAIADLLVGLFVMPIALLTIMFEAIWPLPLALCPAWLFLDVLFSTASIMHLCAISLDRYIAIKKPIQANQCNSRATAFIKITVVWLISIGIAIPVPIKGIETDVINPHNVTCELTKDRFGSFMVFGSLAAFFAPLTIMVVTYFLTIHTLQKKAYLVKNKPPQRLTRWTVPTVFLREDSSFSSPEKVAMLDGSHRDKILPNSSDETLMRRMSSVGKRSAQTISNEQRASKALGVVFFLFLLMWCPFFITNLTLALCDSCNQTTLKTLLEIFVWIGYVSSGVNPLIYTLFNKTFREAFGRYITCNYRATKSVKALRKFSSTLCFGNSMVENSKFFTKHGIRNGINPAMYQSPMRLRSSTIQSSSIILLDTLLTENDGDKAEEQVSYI

Row | Compound | Ki [1] [µM] | IC50 [2] [µM] | pIC50 [3] | Hill coefficient [4] | pKi [5] | Hill coefficient [6] | other results
1 | O=C1CC2CCC1C(N1CCCCC1)C2c1ccccc1 (stereo not drawn) | 132 | 181 | 3.45 | 1.2 | 3.56 | 0.89 | 
2 | O=C1CC2CCC1C(N1CCCC1)C2c1c[nH]c2ccccc12 (stereo in doubt; 9a) [listing 1 of 2 here] | 23 | 32 | 4.34 |  | 4.49 |  | 
3 | O=C1CC2CCC1C(N1CCCC1)C2c1c[nH]c2ccccc12 (stereo in doubt; 9a) [listing 2 of 2 here] |  |  |  | 0.9 |  |  | Hill coefficient [7]: 0.95
4 | O=C1CC2CCC1C(N1CCCC1)C2c1c[nH]c2ccccc12 (stereo in doubt; 9b) [listing 1 of 2 here] | 70 | 96 | 4.28 |  |  |  | 
5 | O=C1CC2CCC1C(N1CCCC1)C2c1c[nH]c2ccccc12 (stereo in doubt; 9b) [listing 2 of 2 here] |  |  |  | 1 |  | 0.47 | 
6 | O=C1CC2CCC1C(N1CCCCC1)C2c1c[nH]c2ccccc12 (stereo in doubt; 10a) [listing 1 of 2 here] | 4 | 5 | 4.07 |  | 4.21 |  | 
7 | O=C1CC2CCC1C(N1CCCCC1)C2c1c[nH]c2ccccc12 (stereo in doubt; 10a) [listing 2 of 2 here] |  |  |  | 1 |  | 1.2 | 
8 | O=C1CC2CCC1C(N1CCCCC1)C2c1c[nH]c2ccccc12 (stereo in doubt; 10b) [listing 1 of 2 here] | 61 | 84 | 3.80 |  | 3.94 |  | 
9 | O=C1CC2CCC1C(N1CCCCC1)C2c1c[nH]c2ccccc12 (stereo in doubt; 10b) [listing 2 of 2 here] |  |  |  | 0.9 |  | 0.88 | 
10 | C1=CC2CCC1C(c1c[nH]c3ccccc13)C2N1CCCC1 (stereo in doubt; 12a) [listing 1 of 2 here] | 14 | 19 | 4.92 |  | 5.07 |  | 
11 | C1=CC2CCC1C(c1c[nH]c3ccccc13)C2N1CCCC1 (stereo in doubt; 12a) [listing 2 of 2 here] |  |  |  | 1 |  | 0.95 | 
12 | C1=CC2CCC1C(c1c[nH]c3ccccc13)C2N1CCCC1 (stereo in doubt; 12b) [listing 1 of 2 here] | 17 | 24 | 4.33 |  |  |  | 
13 | C1=CC2CCC1C(c1c[nH]c3ccccc13)C2N1CCCC1 (stereo in doubt; 12b) [listing 2 of 2 here] |  |  |  | 0.9 |  | 0.61 | 
14 | C1=CC2CCC1C(c1c[nH]c3ccccc13)C2N1CCCCC1 (stereo in doubt; 13a) [listing 1 of 2 here] | 8 | 10 | 4.74 |  | 4.87 |  | 
15 | C1=CC2CCC1C(c1c[nH]c3ccccc13)C2N1CCCCC1 (stereo in doubt; 13a) [listing 2 of 2 here] |  |  |  | 1 |  | 0.93 | 
16 | C1=CC2CCC1C(c1c[nH]c3ccccc13)C2N1CCCCC1 (stereo in doubt; 13b) [listing 1 of 2 here] | 9 | 13 | 4.05 |  |  |  | 
17 | C1=CC2CCC1C(c1c[nH]c3ccccc13)C2N1CCCCC1 (stereo in doubt; 13b) [listing 2 of 2 here] |  |  |  | 0.9 |  | 0.69 | 
18 | NCCc1c[nH]c2ccc(O)cc12 [SEROTONIN] |  |  |  |  |  |  | Hill coefficient (Mus musculus [8]): 0.75; Hill coefficient (Mus musculus [9]): 0.85
